Screening results as filed in PubChem BioAssay.
The list is not random: actives were taken first. Their share in the collection is about 2.4%.
MEX-5 binding: C. elegans MEX-5 TCR-2 RNA binding activity | Q9XUB2 | MEX-5/FITC-TCR2 RNA binding, fluorescence polarization; hits give low values | activity score (negative = inhibition of binding), % at 10 µM | actives 0.38% (n = 300,000) | AID 1832;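 active = inhibition past about -25% in most replicates, and total fluorescence under double the plate's negative control median, limit read from the data; inconclusive = replicates evenly split on the limit, or fluorescence at least double controls; inactive = too little inhibition in most replicates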
Target sequence (Q9XUB2 whole entry, looked up): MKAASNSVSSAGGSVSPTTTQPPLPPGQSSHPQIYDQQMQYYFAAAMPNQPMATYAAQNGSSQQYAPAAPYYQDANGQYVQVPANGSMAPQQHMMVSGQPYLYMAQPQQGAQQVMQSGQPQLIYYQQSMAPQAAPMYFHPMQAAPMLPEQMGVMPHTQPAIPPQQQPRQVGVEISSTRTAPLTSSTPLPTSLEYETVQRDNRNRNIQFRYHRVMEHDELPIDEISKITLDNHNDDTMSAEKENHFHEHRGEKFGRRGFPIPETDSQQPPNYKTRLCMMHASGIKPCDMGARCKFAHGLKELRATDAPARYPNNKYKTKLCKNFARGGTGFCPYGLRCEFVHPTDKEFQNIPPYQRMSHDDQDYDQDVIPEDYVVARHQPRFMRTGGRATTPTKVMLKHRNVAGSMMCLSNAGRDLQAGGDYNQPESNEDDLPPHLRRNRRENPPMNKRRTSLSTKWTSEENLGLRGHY
Runt-CBFb FRET: blocks binding of human RUNX1 Runt domain to CBFb; actives 0.46% (n = 220,000); Cerulean-Runt/Venus-CBFb FRET ratio 530/480, 1 h; inhibition, % at 20 µM;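 active = inhibition over about 50% at 20 µM in the single-dose screen, limit read from the data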
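Assay system: Cerulean-tagged RUNX1 Runt domain (FRET donor) fusion protein / Amount: 100 nM each of Venus-CBFb and Cerulean-Runt domain / Medium: Tris buffer pH 7.5 with salts and BSA / Also added: Venus-CBFb 100 nM / Schedule: 1 h complex formation plus 1 h compound treatment, room temperature / Signal: FRET fluorescence / Read-out: loss of energy transfer signal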
LANA-H2A inh: blocks KSHV LANA binding to histone H2A/H2B; actives 0.6% (n = 320,000); Q9QR71; AID 2629; inhibition, % (concentration not given with the values); cell-free LANA-H2A/H2B peptide, fluorescence polarization; in the data active = inhibition mostly above about 10%, no sharp cut-off; inactive = mostly below about 6.7%
EBV gp42 block: blocks Epstein-Barr virus glycoprotein 42 binding | Q1HVG2 | Fluorescence polarization binding assay, mP read-out | inhibition, % (tested at 21.74 µM) | actives 0.42% (n = 220,000) | AID 1085; in the data active = inhibition above about 50%
Runt-SMMHC FRET: Runt domain-CBFb-SMMHC interaction inhibition | Q01196+Q13951 | Cerulean-Runt/Venus-CBFb-SMMHC FRET ratio 530/480, 1 h | inhibition, % at 20 µM | actives 0.74% (n = 220,000) | AID 1434;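 active = mean inhibition across duplicate retests at 20 µM reaching about 50%, limit read from the data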;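 also: inhibitors lower the FRET ratio by blocking Runt binding to CBFb-SMMHC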
RanGTP-Impb inh: inhibitors of RanGTP-importin-beta interaction, primary screen, biochemical, FRET, CFP-Ran, YFP-importin-beta, homogeneous; inhibition, % (concentration not given with the values); cell-free CFP-Ran/YFP-importin-beta FRET ratio; AID 2216; actives 1.1% (n = 300,000);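 active = more than half of the replicate wells show a fall in the fluorescence ratio signal beyond about 16%, limit read from the data, passing the limit was not always enough; inconclusive = exactly half of the replicate wells pass the set limit; inactive = fewer than half of replicates pass the limit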
Numbers stand for hits; . = inactive; ? = inconclusive; / = no result shown.

SMILES | MEX-5 binding | Runt-CBFb FRET | LANA-H2A inh | EBV gp42 block | Runt-SMMHC FRET | RanGTP-Impb inh
O=c1c2ccccc2[se]n1-c1ccccc1 | . | . | . | . | . | .
CN1CC=C2C(C#N)=C(N)C(C#N)(C#N)C(c3ccncc3)C2C1 (stereo unspecified) | -47.0 | . | . | / | . | 44.9
Cc1cccc(-n2c(O)c(/C=N/Nc3nc4c(c(=O)n(C)c(=O)n4C)n3C)c(=O)[nH]c2=S)c1 | -46.9 | . | . | . | . | .
CC(C)(O)C(=O)Nc1ccc([N+](=O)[O-])c(C(F)(F)F)c1 | / | / | 19.9 | / | / | /
CCOC(=O)COc1ccc2c(c1)c(C(C)=O)c(C)n2Cc1ccccc1 | / | . | . | . | . | .
CCCNC(=O)N1[C@H]2CC[C@@H]1C(C(=O)OC)=C(c1ccccc1)C2 | . | / | . | / | / | .
COc1ccc(CC2C(=O)N(c3ccccc3)C(=O)N(c3ccccc3)C2=O)c(OC)c1 | . | . | 13.4 | . | . | .
O=C(/C=C/c1c[nH]c2ccccc12)c1c(O)n(CCc2ccccc2)c(=O)[nH]c1=O | . | . | . | . | . | 30.9
CCOP(=O)(OCC)C(NC(=O)CC(C)C)C(Cl)(Cl)Cl (stereo unspecified) | . | . | . | . | . | .
Cc1ccccc1-n1c(-c2ccco2)nc2ccccc2c1=O | . | . | . | . | . | .
Cc1nonc1OCCNCCNc1ccc([N+](=O)[O-])c2cccnc12 | -27.0 | . | . | . | . | .
COC(=O)C1=C(c2ccc(F)cc2OCc2ccccc2)C[C@@H]2CC[C@H]1N2C(=O)NCc1ccc(C)cc1 | / | / | . | / | / | /
CCCN1CCc2cccc3c2[C@H]1Cc1ccc(O)c(O)c1-3 | -84.1 | / | . | / | / | .
CCC(=NCc1ccco1)c1c(O)n(C2CCCCC2)c(=O)[nH]c1=O | . | . | . | . | 101.7 | .
Cc1ccc2cc(C=C(C#N)C#N)c(Cl)nc2c1 | ? | . | . | . | . | 50.8
CCC(=NCc1cccnc1)c1c(O)n(C2CCCCC2)c(=O)[nH]c1=O | . | . | . | . | . | .
Cc1nn(Cc2ccccc2)c(C)c1C(=O)OCC(=O)Nc1ccccc1SCC#N | . | . | . | . | . | .
CCOC(=O)c1c(N)n(Cc2ccc(OC)cc2)c2nc3ccccc3nc12 | . | . | / | . | 110.5 | .
Cc1ccccc1-n1c(O)c(/C=N/Nc2nc3c(c(=O)n(C)c(=O)n3C)n2C)c(=O)[nH]c1=S | . | . | . | . | . | .
N#Cc1c(Cl)nc(Cl)c2c1CCN(Cc1ccccc1)C2 | . | . | . | . | 60.8 | .
O=C(O)c1sc2cc(Cl)ccc2c1Cl | . | . | . | . | . | .
CN1CCc2nc(SCc3cccc(Br)c3)c(C#N)cc2C1 | . | . | . | . | . | .
O=c1c2ccccc2nc(/C=C/c2ccc3c(c2)OCO3)n1-c1ccccc1 | . | . | 11.2 | . | . | .
COc1ccc(P2(=O)Nc3ccccc3N2)cc1 | -35.7 | / | . | . | . | .
CC12CN3CCN(CC(C3)C1O)C2 (stereo unspecified) | . | . | . | . | . | ?
SMILES | MEX-5 binding | Runt-CBFb FRET | LANA-H2A inh | EBV gp42 block | Runt-SMMHC FRET | RanGTP-Impb inh
CCn1nc(-c2ccccc2)nc2c(=O)n(C)c(=O)nc1-2 | ? | . | . | 97.9 | . | .
CCOP(=O)(OCC)C(C)(C)NC(=O)C(Cl)(Cl)Cl | . | . | . | . | . | 84.5
COc1ccc2c(c1O)-c1c(OC)c(OC)cc3c1[C@H](C2)N(C)CC3 | / | / | . | / | / | /
CCOC(=O)CC(NC(=O)C(Cc1ccc(N(CCCl)CCCl)cc1)NC(C)=O)C(=O)OCC (stereo unspecified) | . | / | . | . | / | .
Cc1cccc(-c2nc3ccc(C(=O)N4CCC5(CC4)OCCO5)cc3nc2-c2cccc(C)c2)c1 | . | / | . | / | / | .
COC(=O)c1c(N)n(Cc2ccc(OC)cc2)c2nc3ccccc3nc12 | / | . | . | . | 118.5 | /
CCCCn1c(O)c(C(C)=NCCc2c[nH]c3ccccc23)c(=O)[nH]c1=O | . | . | . | . | . | .
CC(C)CC12CN3CCN(CC(C3)C1O)C2 (stereo unspecified) | . | . | 0.7 | . | . | .
CC1(O)CCN2C(=O)CCc3cccc1c32 (stereo unspecified) | / | / | 11.8 | / | / | /
